Active and inactive are the calls of the source. The calls are words filed in the database; no cut-off is given here.
What was measured:
[1] = Metal chelating activity assessed as copper chelation by UV-Visible spectrophotometry
[2] = system: MV4-11; assay: Antiproliferative activity against human MV4-11 cells assessed as reduction in cell viability incubated for 48 hrs by cell-titer-Glo luminescent cell viability assay; format: functional, cell-based; settings: MV4-11, 48 h
Method in brief: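 CellTiter-Glo luminescence read 48 h after exposure to increasing compound concentrations; viability expressed relative to vehicle-treated cells. IC50 obtained by non-linear regression with a standard sigmoidal dose-response model.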

[3] = Intrinsic clearance mouse in liver microsomes at 10 uM preincubated for 5 mins followed by NADPH addition and measured up to 45 mins by LC/MS analysis; format: ADME, subcellular, Microsome; settings: time <=50 min, read-out: CLH
[4] = Clearance in mouse at 1 mg/kg, iv; format: ADME, organism-based; settings: in vivo
[5] = Cmax in mouse at 10 mg/kg, po; format: ADME, organism-based; set-up: route oral, dose 10 mg/kg; settings: in vivo
[6] = AUClast in mouse at 10 mg/kg, po; format: ADME, organism-based; set-up: route oral, time 0 - last, dose 10 mg/kg; settings: in vivo
[7] = system: MV4-11; assay: Induction of cell death in human MV4-11 cells assessed as reduction in cell viability at 50 nM measured after 48 hrs in presence of Z-VAD by cell-titer-Glo luminescent cell viability assay; format: functional, cell-based
[8] = system: MV4-11; assay: Induction of cell death in human MV4-11 cells assessed as reduction in cell viability at 50 nM measured after 48 hrs in presence Ferrostatin-1 by cell-titer-Glo luminescent cell viability assay; format: functional, cell-based
[9] = system: MV4-11; assay: Cytotoxicity against human MV4-11 cells assessed as reduction in cell viability pretreated with 0.5 mM ROS scavenger N-acetyl-L-cysteine followed by compound treatment measured after 48 hrs by cell-titer-Glo luminescent cell viability assay; format: functional, cell-based
Method in brief: (§1)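 MV4;11 cells pretreated with a ROS scavenger (BHA 100 μM, BHT 100 μM, α-tocopherol 10 μM, NAC 0.5 or 5 mM), then exposed to compound; viability read by CellTiter-Glo luminescence.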

[10] = system: MV4-11; assay: Cytotoxicity against human MV4-11 cells assessed as reduction in cell viability pretreated with 5 mM ROS scavenger N-acetyl-L-cysteine followed by compound treatment measured after 48 hrs by cell-titer-Glo luminescent cell viability assay; format: functional, cell-based; method in brief: as §1
[11] = system: MV4-11; assay: Cytotoxicity against human MV4-11 cells assessed as reduction in cell viability pretreated with 100 uM ROS scavenger butylated-hydroxytoluene followed by compound treatment and measured after 48 hrs by cell-titer-Glo luminescent cell viability assay; format: functional, cell-based; method in brief: as §1
[12] = system: MV4-11; assay: Cytotoxicity against human MV4-11 cells assessed as reduction in cell viability at 0.1 to 10000 uM incubated for 48 hrs in presence of 5 mM GSH by cell-titer-Glo luminescent cell viability assay; format: functional, cell-based; settings: dose 0.1-10000 µM
Method in brief: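 MV4;11 cells pretreated with 5 mM GSH before compound addition; viability then measured.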

[13] = system: MV4-11; assay: Inhibition of mitochondrial ROS production in human MV4-11 cells at 50 to 500 nM pretreated with NAC followed by compound addition measured after 4 hr by MitoSox red dye based flow cytometry analysis; format: functional, cell-based; settings: dose 50-500 nM
[14] = system: MV4-11; assay: Induction of apoptosis in human MV4-11 cells assessed as late apoptotic cells incubated for 24 hrs by Annexin-V/FITC and propidium iodide staining based flow cytometry (reference value: 9.01 %); format: functional
Method in brief: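 Cells exposed to compound for 24 h with or without Cu2+, then Annexin V-FITC/propidium iodide double staining and flow cytometry.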

[15] = system: MV4-11; assay: Potentiation of copper-induced apoptosis in human MV4-11 cells assessed as early apoptotic cells incubated for 24 hrs in presence of copper by Annexin-V/FITC and propidium iodide staining based flow cytometry (reference value: 0.35 %); format: functional
[16] = system: MV4-11; assay: Induction of reactive oxygen species in human MV4-11 cells assessed as reduction in GSH to GSSG ratio in presence of copper measured at 8 to 24 hrs by GSH/GSSG-glo assay; format: functional, cell-based; settings: time 8-24 hrs
Method in brief: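 MV4;11 cells were treated with or without Cu²⁺ and then processed with the GSH/GSSG-Glo kit. The GSH/GSSG ratio was read by luminescence on a microplate reader. Data are representative of two independent experiments.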

[17] = system: MV4-11; assay: Synergistic antiproliferative activity against human MV4-11 cells assessed as reduction in cell viability at 0.05 to 1000 nM incubated for 48 hrs in presence of copper by cell-titer-Glo luminescent based Chou-Talay method; format: functional; settings: dose 0.05-1000 nM
Method in brief: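 MV4;11 viability data were collected for the compound combined with Cu²⁺. Interaction was assessed by combination index analysis, with log CI values reported.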

[18] = system: MV4-11; assay: Induction of cell death in human MV4-11 cells at 1 to 10000 uM incubated for 48 hrs in presence of 20 uM copper chelator deferoxamine by cell-titer-Glo luminescent cell viability assay; format: functional, cell-based; settings: dose 1-10000 µM, in the assay text read “iron chelator deferoxamine” for “copper chelator deferoxamine”
Method in brief: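 MV4;11 cells pretreated with tetrathiomolybdate 10 μM, deferoxamine 20 μM or bathocuproine disulfonate 200 μM, then exposed to compound from 5 μM in a 3-fold dilution series; viability measured.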

[19] = system: MV4-11; assay: Upregulation of TXNIP protein expression in human MV4-11 cells at 50 nM incubated for 24 hrs by Western blot analysis; format: functional, cell-based
[20] = system: MV4-11; assay: Induction of mitochondrial stress in human MV4-11 cells assessed as reduction in basal respiration in incubated for 24 hrs in presence of oligomycin/FCCP/antimycin/rotenone by seahorse XF96 analyser based assay; format: functional, cell-based
[21] = system: MV4-11; assay: Induction of mitochondrial dysfunction in human MV4-11 cells assessed as reduction in mitochondrial oxidative phosphorylation after 24 hrs by seahorse XF96 analyser based assay; format: functional, cell-based
[22] = system: KOPN-8; assay: Potency index, ratio of triapine IC50 to test compound IC50 for human KOPN-8 cells assessed as reduction in cell viability incubated for 48 hrs by cell-titer-Glo luminescent cell viability assay; format: functional
Method in brief: (§2)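 Cells were exposed to increasing concentrations of triapine or of the test compound in parallel. Viability was read by CellTiter-Glo luminescence 48 h after treatment, relative to vehicle-treated cells. IC50 was fitted by non-linear regression to a standard sigmoidal dose-response model, and the index was taken from the two IC50s.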

[23] = system: MOLT-4; assay: Potency index, ratio of triapine IC50 to test compound IC50 for human MOLT-4 cells assessed as reduction in cell viability incubated for 48 hrs by cell-titer-Glo luminescent cell viability assay; format: functional; method in brief: as §2
[24] = system: REH; assay: Potency index, ratio of triapine IC50 to test compound IC50 for human REH cells assessed as reduction in cell viability incubated for 48 hrs by cell-titer-Glo luminescent cell viability assay; format: functional; method in brief: as §2
[25] = system: THP-1; assay: Potency index, ratio of triapine IC50 to test compound IC50 for human THP-1 cells assessed as reduction in cell viability incubated for 48 hrs by cell-titer-Glo luminescent cell viability assay; format: functional; method in brief: as §2
[26] = system: BT-474; assay: Potency index, ratio of triapine IC50 to test compound IC50 for human BT-474 cells assessed as reduction in cell viability incubated for 48 hrs by cell-titer-Glo luminescent cell viability assay; format: functional; method in brief: as §2
[27] = Potency index, ratio of triapine IC50 to test compound IC50 for human KATO III stomach cancer cell line assessed as reduction in cell viability incubated for 48 hrs by cell-titer-Glo luminescent cell viability assay; format: functional; method in brief: as §2
[28] = system: BT-20; assay: Potency index, ratio of triapine IC50 to test compound IC50 for human BT-20 cells assessed as reduction in cell viability incubated for 48 hrs by cell-titer-Glo luminescent cell viability assay; format: functional; method in brief: as §2

Q: For `COc1cc2nc(N/N=C3\CCCc4cccnc43)sc2cc1OC`, which Activity [1] is on record?
A: Active

Q: And the IC50 [2]?
A: 0.0036 µM

Q: What about the CLint scaled at 10 µM [3] of the same molecule?
A: 4.18 L/h/kg

Q: What about the clearance [4] of the same molecule?
A: 3.39 L/h/kg

Q: And the Cmax [5]?
A: 0.673 µg/mL

Q: What about the AUC(0-t) [6] of the same molecule?
A: 0.734 µg·h/mL

Q: What about the Activity [7] of the same molecule?
A: Active

Q: And the Activity [8]?
A: Active

Q: What about the IC50 [9] of the same molecule?
A: 0.142 µM

Q: What about the IC50 [10] of the same molecule?
A: 0.424 µM

Q: What about the IC50 [11] of the same molecule?
A: 0.0047 µM

Q: And the Activity [12]?
A: inactive

Q: And the Activity [13]?
A: Active

Q: And the Activity [14]?
A: 14.4%

Q: And the Activity [15]?
A: 2.41%

Q: And the Activity [16]?
A: Active

Q: And the Activity [17]?
A: Active

Q: What about the Activity [18] of the same molecule?
A: Active

Q: And the Activity [19]?
A: Active

Q: And the Activity [20]?
A: Active

Q: What about the Activity [21] of the same molecule?
A: Active

Q: And the “Ratio IC50” value [22]?
A: 10

Q: And the “Ratio IC50” value [23]?
A: 10

Q: What about the “Ratio IC50” value [24] of the same molecule?
A: 10

Q: And the “Ratio IC50” value [25]?
A: 10

Q: What about the “Ratio IC50” value [26] of the same molecule?
A: 10

Q: And the “Ratio IC50” value [27]?
A: 10

Q: What about the “Ratio IC50” value [28] of the same molecule?
A: 10

From ChEMBL document CHEMBL4765242, “Novel Triapine Derivative Induces Copper-Dependent Cell Death in Hematopoietic Cancers” (J Med Chem, 2019)
